ChEMBL document CHEMBL3085763, “The sulfamide moiety affords higher inhibitory activity and oral bioavailability to a series of coumarin dual selective RAF/MEK inhibitors” (Bioorg Med Chem Lett, 2013)

Experiments:
Mus musculus = assay: AUC (0 to t) in […] mouse assessed as dimethylcarbamic acid 6-chloro-4-methyl-2-oxo-3-[3-(sulfamoylamino)benzyl]-2H-chromen-7-yl ester level at 200 mg/kg, po after 24 hrs by LC/MS/MS analysis; format: ADME, organism-based, Plasma; parameters: time < 24 hr, dose 200 mg/kg, route oral; details: in vivo
[1] = AUC (0 to t) in […] mouse at 200 mg/kg, po after 24 hrs by LC/MS/MS analysis; format: ADME, organism-based; parameters: time < 24 hr, dose 200 mg/kg, route oral; details: plasma
[2] = AUC (0 to t) in […] mouse at 100 mg/kg, po after 24 hrs by LC/MS/MS analysis; format: ADME, organism-based; parameters: time < 24 hr, dose 100 mg/kg, route oral; details: plasma
[3] = Oral bioavailability in cynomolgus monkey at 5 mg/kg; format: ADME, organism-based, Macaca fascicularis; details: in vivo
Summary of the method: (§1)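 Single intravenous and oral doses given as the sodium salt in 5% DMSO/5% Cremophor EL/15% PEG400/15% HPCD/60% water. The iv/po doses were 10/20 mg/kg in mouse, 5.0/10 mg/kg in rat and 2.5/5.0 mg/kg in monkey. Oral AUCinf, iv t1/2 and clearance were also reported.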

[4] = Oral bioavailability in […] mouse at 100 mg/kg after 24 hrs by LC/MS/MS analysis; format: ADME, organism-based; details: in vivo
Summary of the method: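 Mouse 24-h exposure study with oral dosing at 100 mg/kg of the free form (not sodium salt). Formulated as a solution of 5% DMSO, 5% Cremophor EL, 15% PEG400, 15% HPCD and 60% water.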

[5] = AUC (0 to t) in […] mouse at 50 mg/kg, po after 24 hrs by LC/MS/MS analysis; format: ADME, organism-based; parameters: time < 24 hr, dose 50 mg/kg, route oral; details: plasma
[6] = Oral bioavailability in Crlj:CD rat at 10 mg/kg; format: ADME, organism-based; details: in vivo; summary of the method: as §1
[7] = Oral bioavailability in BALB-nu/nu mouse at 20 mg/kg; format: ADME, organism-based; details: in vivo; summary of the method: as §1
[8] = AUC (infinity) in cynomolgus monkey at 5 mg/kg, po; format: ADME, organism-based, Macaca fascicularis; parameters: time infinity, dose 5 mg/kg, route oral; details: plasma
Summary of the method: (§2)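 The sodium salt was dosed iv and po: mouse 10/20 mg/kg, rat 5.0/10 mg/kg, monkey 2.5/5.0 mg/kg. Vehicle was 5% DMSO/5% Cremophor EL/15% PEG400/15% HPCD/60% water. AUCinf was taken after po dosing; t1/2 was taken after iv dosing.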

[9] = AUC (infinity) in Crlj:CD rat at 10 mg/kg, po; format: ADME, organism-based; parameters: time infinity, dose 10 mg/kg, route oral; details: plasma; summary of the method: as §2
[10] = AUC (infinity) in BALB-nu/nu mouse at 20 mg/kg, po; format: ADME, organism-based; parameters: time infinity, dose 20 mg/kg, route oral; details: plasma; summary of the method: as §2

| SMILES | AUC(0-t) at 24 h [1] [µM·h] | AUC(0-t) at 24 h [2] [µM·h] | also measured |
| --- | --- | --- | --- |
| COCCNS(=O)(=O)Nc1cccc(Cc2c(C)c3cc(Cl)c(OC(=O)N(C)C)cc3oc2=O)c1 | 9 |  | AUCt (Mus musculus): 14 µM·h |
| Cc1c(Cc2cccc(NS(C)(=O)=O)c2)c(=O)oc2cc(OC(=O)N(C)C)c(Cl)cc12 |  | 41 |  |
| CNS(=O)(=O)Nc1cccc(Cc2c(C)c3cc(Cl)c(OC(=O)N(C)C)cc3oc2=O)c1 |  | 17 | bioavailability [3]: < 5%; bioavailability [4]: 10% |
| CNS(=O)(=O)[N-]c1cccc(Cc2c(C)c3cc(Cl)c(OC(=O)N(C)C)cc3oc2=O)c1.[Na+] |  | 51 | bioavailability [4]: 31% |
| Cc1c(Cc2cccc(NS(=O)(=O)NCCO)c2)c(=O)oc2cc(OC(=O)N(C)C)c(Cl)cc12 | 14 |  |  |
| Cc1c(Cc2cccc(NS(=O)(=O)NCCC#N)c2)c(=O)oc2cc(OC(=O)N(C)C)c(Cl)cc12 | 25 |  |  |
| Cc1c(Cc2cccc(NS(=O)(=O)N(C)C)c2)c(=O)oc2cc(OC(=O)N(C)C)c(Cl)cc12 |  |  | AUC(0-t) at 24 h [5]: 3 µM·h |
| Cc1c(Cc2cccc(NS(=O)(=O)NCC(F)(F)F)c2)c(=O)oc2cc(OC(=O)N(C)C)c(Cl)cc12 |  | 26 |  |
| Cc1c(Cc2cccc(N)c2)c(=O)oc2cc(OC(=O)N(C)C)c(Cl)cc12 | 29 |  |  |
| CCS(=O)(=O)Nc1cccc(Cc2c(C)c3cc(Cl)c(OC(=O)N(C)C)cc3oc2=O)c1 |  | 30 |  |
| Cc1c(Cc2cccc(NS(N)(=O)=O)c2F)c(=O)oc2cc(OC(=O)N(C)C)c(F)cc12 |  |  | bioavailability [3]: 30%; bioavailability [6]: 62%; bioavailability [7]: 51%; AUC(0-inf) [8]: 2.2 µM·h; AUC(0-inf) [9]: 6 µM·h; AUC(0-inf) [10]: 26 µM·h |
| CONS(=O)(=O)Nc1cccc(Cc2c(C)c3cc(Cl)c(OC(=O)N(C)C)cc3oc2=O)c1 |  | 62 |  |
| Cc1c(Cc2cccc(NS(N)(=O)=O)c2)c(=O)oc2cc(OC(=O)N(C)C)c(Cl)cc12 | 70 |  |  |
